# Reference: ChEMBL document CHEMBL4017487, “Design and Synthesis of γ- and δ-Lactam M1 Positive Allosteric Modulators (PAMs): Convulsion and Cholinergic Toxicity of an M1-Selective PAM with Weak Agonist Activity” (J Med Chem, 2017)
# Calls of active or inactive are those of the source. No cut-off for these calls is given here.
# Legend:
# [1] = molecular target: T1, Muscarinic acetylcholine receptor M1 (Homo sapiens, UniProt P11229); experiment: Agonist activity at human muscarinic acetylcholine receptor M1 expressed in CHO cells assessed as increase in calcium mobilization at 30 uM incubated for 10 mins by Fluo-8-AM dye based FLIPR assay relative to acetylcholine; type: cell-based
# T1 sequence (P11229 whole entry): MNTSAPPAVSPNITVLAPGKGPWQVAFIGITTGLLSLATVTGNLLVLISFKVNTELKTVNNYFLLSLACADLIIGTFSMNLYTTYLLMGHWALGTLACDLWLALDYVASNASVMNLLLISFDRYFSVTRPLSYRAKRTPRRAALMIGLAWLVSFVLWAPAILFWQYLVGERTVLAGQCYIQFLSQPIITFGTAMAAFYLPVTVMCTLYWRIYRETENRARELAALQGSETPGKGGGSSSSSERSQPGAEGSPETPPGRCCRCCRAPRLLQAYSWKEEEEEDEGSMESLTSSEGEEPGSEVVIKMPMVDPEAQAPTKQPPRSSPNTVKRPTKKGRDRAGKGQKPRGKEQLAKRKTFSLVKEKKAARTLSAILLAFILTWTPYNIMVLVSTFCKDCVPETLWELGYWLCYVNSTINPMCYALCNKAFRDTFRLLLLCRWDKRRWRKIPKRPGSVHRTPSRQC
# Plasma = experiment: Unbound plasma concentration in amphetamine-induced hyperlocomotion C57BL/6 mouse at 0.3 mg/kg, sc measured after 1 hr by LC-MS/MS analysis; type: ADME, organism-based; details: in vivo
# Procedure, shortened: (§1)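 Satellite group of C57BL/6 mice from the amphetamine-stimulated locomotor study, N = 2/dose at 0.32, 1 and 3.2 mg/kg. Dosed sc as a solution in 10/90 Cremophor/water. Unbound plasma and brain concentrations measured at T = 1 h.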
# [2] = molecular target: T2, Muscarinic acetylcholine receptor M5 (Homo sapiens, UniProt P08912); experiment: Agonist activity at human muscarinic acetylcholine receptor M5 expressed in CHO cells assessed as increase in calcium mobilization incubated for 10 mins by Fluo-8-AM dye based FLIPR assay; type: cell-based
# T2 sequence (P08912 whole entry): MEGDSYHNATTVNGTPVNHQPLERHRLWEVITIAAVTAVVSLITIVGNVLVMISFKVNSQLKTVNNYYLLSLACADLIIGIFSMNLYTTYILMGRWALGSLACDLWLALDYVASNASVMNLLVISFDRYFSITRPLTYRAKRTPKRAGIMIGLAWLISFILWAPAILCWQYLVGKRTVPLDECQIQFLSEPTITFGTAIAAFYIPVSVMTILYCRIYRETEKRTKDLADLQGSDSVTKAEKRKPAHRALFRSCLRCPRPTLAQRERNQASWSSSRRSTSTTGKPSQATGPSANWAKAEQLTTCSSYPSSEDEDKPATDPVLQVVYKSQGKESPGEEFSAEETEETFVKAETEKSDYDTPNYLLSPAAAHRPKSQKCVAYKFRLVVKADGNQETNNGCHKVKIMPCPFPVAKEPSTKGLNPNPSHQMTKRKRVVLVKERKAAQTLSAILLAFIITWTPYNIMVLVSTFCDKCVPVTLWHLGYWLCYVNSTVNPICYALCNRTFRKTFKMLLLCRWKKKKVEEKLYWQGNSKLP
# Procedure, shortened: (§2)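 Recombinant functional human M2–M5 assays, each run in agonist and PAM modes at concentrations up to 10 μM.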
# Canis familiaris [3] = experiment: Toxicity in dog assessed as convulsion at 15 mg/kg, po administered as single dose using spray dried dispersion formulation after 1.2 hrs; type: organism-based, Canis lupus familiaris; details: in vivo
# Procedure, shortened: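 Dog single oral dose escalation: 1/sex at 5 mg/kg for each formulation; 1 female at 15 mg/kg. Spray-dried dispersion: 23% drug loading with 0.5% methylcellulose and 100 mM citrate buffer. Clinical signs timed in approximate hours postdose; unbound plasma Cmax.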
# Rattus norvegicus [4] = experiment: Toxicity in rat assessed as unbound brain concentration at 45 mg/kg, po administered as single dose; type: organism-based; details: in vivo
# Rattus norvegicus [5] = experiment: Toxicity in rat assessed as unbound Cmax in brain required to show convulsions at 45 mg/kg, po administered as single dose; type: organism-based; details: in vivo
# Rattus norvegicus [6] = experiment: Unbound Cmax in rat plasma at 5 mg/kg, po administered as single dose; type: ADME, organism-based; details: in vivo
# Procedure, shortened: (§3)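 Rats (3/sex/dose) dosed orally once, 1 or 5 mg/kg as a 0.5% methylcellulose suspension.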
# [7] = molecular target: T1, Muscarinic acetylcholine receptor M1; experiment: Agonist activity at human muscarinic acetylcholine receptor M1 expressed in CHO cells assessed as increase in calcium mobilization at 13 uM incubated for 10 mins by Fluo-8-AM dye based FLIPR assay relative to control; type: cell-based; details: read-out: %max
# Rattus norvegicus [8] = experiment: Unbound AUC (0 to 24 hrs) in rat plasma at 5 mg/kg, po administered as single dose; type: ADME, organism-based; details: in vivo; procedure, shortened: as §3
# Brain = experiment: Unbound brain concentration in amphetamine-induced hyperlocomotion C57BL/6 mouse at 3.2 mg/kg, sc measured after 1 hr by LC-MS/MS analysis; type: ADME, organism-based; details: in vivo; procedure, shortened: as §1
# [9] = Oral bioavailability in rat at 2 mg/kg administered as single dose; type: ADME, organism-based; details: in vivo
# [10] = molecular target: T1, Muscarinic acetylcholine receptor M1; experiment: Activity at human muscarinic acetylcholine receptor M1 expressed in CHO cells assessed as increase in acetylcholine-induced calcium mobilization incubated for 10 mins by Fluo-8-AM dye based FLIPR assay; type: ADME, cell-based
# Procedure, shortened: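 Calcium-mobilization potentiation assay read on a FLIPR plate reader in the presence of an EC20 concentration of ACh. EC50 is the geometric mean of at least three experiments.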
# [11] = Ratio of unbound AUC in iv or po dosed mouse brain to plasma; type: ADME, organism-based
# [12] = molecular target: T1, Muscarinic acetylcholine receptor M1; experiment: Displacement of [3H]PT-1284 human muscarinic acetylcholine receptor M1 expressed in CHO cell membranes after 90 mins scintillation counting method
# Rattus norvegicus [13] = experiment: Reversal of scopolamine-induced memory impairment in Wistar rat assessed as […] in hidden platform during 5 days training period at 0.32 to 3.2 mg/kg, sc administered 15 mins prior to test for 5 consecutive days followed by scopolamine challenge 30 mins prior to test by Morris water maze test; type: functional, organism-based
# [14] = molecular target: T2, Muscarinic acetylcholine receptor M5; experiment: Positive allosteric modulation of human muscarinic acetylcholine receptor M5 expressed in CHO cells assessed as increase in acetylcholine-induced calcium mobilization up to 10 uM preincubated for 10 mins followed by acetylcholine addition by Fluo-8-AM dye based FLIPR assay; type: cell-based; procedure, shortened: as §2
# [15] = Ratio of unbound AUC in dog brain to plasma at 0.5 mg/kg, po or 0.1 mg/kg, iv administered as single bolus dose; type: ADME, organism-based, Canis lupus familiaris
# Canis familiaris [16] = experiment: Cholinergic toxicity in dog assessed as watery stool at 5 mg/kg, po administered as single dose using shydroxypropyl cellulose/docusate sodium formulation after 0.5 to 1.3 hrs; type: organism-based, Canis lupus familiaris; details: in vivo
# Procedure, shortened: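 Single-dose oral dose-escalation study, 1 dog/sex/dose. The 5 mg/kg dose was given as a nanosuspension in hydroxypropyl cellulose SL with 0.05% docusate sodium in purified water. Cholinergic clinical signs were recorded at approximate hours postdose, alongside unbound plasma Cmax.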
# Mus musculus = experiment: Reversal of amphetamine-induced hyperlocomotion in C57BL/6 mouse assessed as decrease in total distance traveled at 0.3 to 3.2 mg/kg, sc pretreated for 30 mins followed by amphetamine dosing measured for 90 mins; type: functional, organism-based
# Procedure, shortened: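 C57BL/6 mice, D-amphetamine-stimulated locomotor activity. Compound at 0.32, 1 and 3.2 mg/kg sc as a solution in 10/90 Cremophor/water. Plasma and brain exposures from a satellite group (N = 2/dose) at 1 h.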
# [17] = Clearance in dog at 0.1 mg/kg, iv administered as single bolus dose; type: ADME, organism-based, Canis lupus familiaris; details: in vivo
smiles,measurement,setting,value
Cc1cc2c(cc1Cc1ccc(-c3cocn3)cc1)C(=O)N([C@H]1CCOC[C@@H]1O)C2,Activity,[1],23%
same,Cp(f),Plasma,7.3 nM
same,EC50,[2],> 10 µM
same,Activity,Canis familiaris [3],Toxic
same,Drug uptake(free),Rattus norvegicus [4],460 to 760 nM
same,fCmax,Rattus norvegicus [5],440 nM
same,fCmax,Rattus norvegicus [6],313 nM
same,Emax at 13 µM,[7],23%
same,fAUC,Rattus norvegicus [8],4.927 µM·h
same,Drug uptake(free),Brain,32 nM
same,bioavailability,[9],91%
same,KA,[10],1.3 µM
same,Kp uu,[11],0.3
same,Ki,[12],16 nM
same,Activity,Rattus norvegicus [13],Active
same,Activity,[14],Not Active
same,Kp uu,[15],0.3
same,Activity,Canis familiaris [16],Toxic
same,Activity,Mus musculus,Active
same,clearance,[17],1.7 mL/min/kg
